Assays:
[1] = system: Rattus norvegicus; assay: Anti-inflammatory activity in rat assessed as inhibition of carrageenan-induced paw edema at 10 mg/kg, po administered 30 mins before carrageenan challenge measured after 1 hr relative to control; type: functional
In short: (§1)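 Male rats were dosed orally with agents suspended in 0.5% Na CMC, 30 min before 0.1 mL of 1% (w/v) carrageenan was injected into the right hind paw. Thickness of both paws was measured 1, 3 and 5 h after injection. Activity was calculated as percent decrease in edema thickness relative to the carrageenan-induced edema. Data given as mean ± SD with non-parametric comparison, P < 0.05.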

[2] = system: Rattus norvegicus; assay: Anti-inflammatory activity in rat assessed as inhibition of carrageenan-induced paw edema at 10 mg/kg, po administered 30 mins before carrageenan challenge measured after 3 hrs relative to control; type: functional; in short: as §1
[3] = system: Rattus norvegicus; assay: Anti-inflammatory activity in rat assessed as inhibition of carrageenan-induced paw edema at 10 mg/kg, po administered 30 mins before carrageenan challenge measured after 5 hrs relative to control; type: functional; in short: as §1
[4] = system: Rattus norvegicus; assay: Analgesic activity in rat assessed as pain threshold time at 10 mg/kg, po measured at 1.5 hrs post dose by hot plate method (reference value: 19.1 to 21.2 sec); type: functional
[5] = system: Rattus norvegicus; assay: Analgesic activity in rat assessed as pain threshold time at 10 mg/kg, po measured at 0.5 hr post dose by hot plate method (reference value: 19.1 to 21.2 sec); type: functional
[6] = system: Rattus norvegicus; assay: Analgesic activity in rat assessed as pain threshold time at 10 mg/kg, po measured at 1 hr post dose by hot plate method (reference value: 19.1 to 21.2 sec); type: functional
[7] = system: Rattus norvegicus; assay: Anti-inflammatory activity in rat assessed as inhibition of carrageenan-induced paw edema at 20 mg/kg, po administered 30 mins before carrageenan challenge measured after 5 hrs relative to control; type: functional; in short: as §1
[8] = system: Rattus norvegicus; assay: Anti-inflammatory activity in rat assessed as inhibition of carrageenan-induced paw edema at 20 mg/kg, po administered 30 mins before carrageenan challenge measured after 3 hrs relative to control; type: functional; in short: as §1
[9] = system: Rattus norvegicus; assay: Anti-inflammatory activity in rat assessed as inhibition of carrageenan-induced paw edema at 5 mg/kg, po administered 30 mins before carrageenan challenge measured after 3 hrs relative to control; type: functional; in short: as §1
[10] = system: Rattus norvegicus; assay: Anti-inflammatory activity in rat assessed as inhibition of carrageenan-induced paw edema at 20 mg/kg, po administered 30 mins before carrageenan challenge measured after 1 hr relative to control; type: functional; in short: as §1
[11] = system: Rattus norvegicus; assay: Anti-inflammatory activity in rat assessed as inhibition of carrageenan-induced paw edema at 5 mg/kg, po administered 30 mins before carrageenan challenge measured after 5 hrs relative to control; type: functional; in short: as §1
[12] = biological target: T1, Prostaglandin G/H synthase 1 (Ovis aries, UniProt P05979); assay: Inhibition of ovine COX1 by enzyme immunoassay
T1 sequence (P05979 whole entry): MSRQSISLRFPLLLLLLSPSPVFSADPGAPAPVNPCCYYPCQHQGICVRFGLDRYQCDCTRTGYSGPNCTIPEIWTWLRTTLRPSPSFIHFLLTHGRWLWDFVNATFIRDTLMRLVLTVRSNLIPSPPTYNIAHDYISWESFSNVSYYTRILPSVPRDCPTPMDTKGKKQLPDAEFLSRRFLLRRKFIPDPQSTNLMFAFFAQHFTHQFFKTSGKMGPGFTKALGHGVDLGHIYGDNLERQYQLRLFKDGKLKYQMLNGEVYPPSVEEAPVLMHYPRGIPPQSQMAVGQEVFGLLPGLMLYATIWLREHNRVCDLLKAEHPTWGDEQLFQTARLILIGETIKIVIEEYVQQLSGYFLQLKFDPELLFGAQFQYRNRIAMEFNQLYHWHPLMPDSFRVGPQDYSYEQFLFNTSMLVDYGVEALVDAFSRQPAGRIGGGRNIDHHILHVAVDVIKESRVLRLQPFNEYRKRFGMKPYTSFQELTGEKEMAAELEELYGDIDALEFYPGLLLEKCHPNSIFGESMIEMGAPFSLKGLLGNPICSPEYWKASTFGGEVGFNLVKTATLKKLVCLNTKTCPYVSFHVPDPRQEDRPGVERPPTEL

[13] = system: Rattus norvegicus; assay: Anti-inflammatory activity in po dosed rat assessed as inhibition of carrageenan-induced paw edema administered 30 mins before carrageenan challenge measured after 1 to 5 hrs; type: functional, organism-based; in short: as §1
[14] = Ulcerogenecity in rat carrageenan-induced inflammation model assessed as stomach mucosal damage by measuring lesions at 5 to 20 mg/kg, po administered 30 mins before carrageenan challenge measured after 1 to 5 hrs by macroscopic analysis; type: ADME, organism-based; conditions: in vivo
[15] = system: Rattus norvegicus; assay: Anti-inflammatory activity in rat assessed as inhibition of carrageenan-induced paw edema at 5 mg/kg, po administered 30 mins before carrageenan challenge measured after 1 hr relative to control; type: functional; in short: as §1

Structure (SMILES) | inhibition in vivo at 10 mg/kg [1] | inhibition in vivo at 10 mg/kg [2] | inhibition in vivo at 10 mg/kg [3] | Time [4] | Time [5] | Time [6] | also measured
Clc1cccc(N2CCN(Cc3ccc4c(c3)OCCO4)CC2)c1 | 31% | 37% | 24% | – | – | – | –
O=[N+]([O-])c1ccc(N2CCN(Cc3ccc4c(c3)OCCO4)CC2)cc1 | 68% | 79% | 65% | 21.2 s | 23.4 s | 22.6 s | –
c1ccc(N2CCN(Cc3ccc4c(c3)OCCO4)CC2)cc1 | 28% | 35% | 25% | – | – | – | –
O=C(O)Cc1ccccc1Nc1c(Cl)cccc1Cl [DICLOFENAC] | 41 to 42% | 79 to 80% | 50 to 52% | 22.3 s | 24.1 s | 23.5 s | –
c1ccc(N2CCN(Cc3ccc4c(c3)OCCO4)CC2)nc1 | 40% | 55% | 35% | – | – | – | –
Cc1ccc(N2CCN(Cc3ccc4c(c3)OCCO4)CC2)c(C)c1 | 16% | 28% | 11% | – | – | – | –
COc1ccc(N2CCN(Cc3ccc4c(c3)OCCO4)CC2)cc1 | 71% | 88% | 63% | 22.3 s | 24.6 s | 23.3 s | –
FC(F)(F)c1cccc(N2CCN(Cc3ccc4c(c3)OCCO4)CC2)c1 | 76 to 78% | 91 to 92% | 68% | 23.1 s | 26.4 s | 24.7 s | inhibition in vivo at 20 mg/kg [7]: 75%; inhibition in vivo at 20 mg/kg [8]: 95%; inhibition in vivo at 5 mg/kg [9]: 73%; inhibition in vivo at 20 mg/kg [10]: 78%; inhibition in vivo at 5 mg/kg [11]: 50%; IC50 [12]: 8.35 µM; inhibition [13]: Dose-dependent effect; Activity [14]: Non-Toxic; inhibition in vivo at 5 mg/kg [15]: 56%
COc1cccc(N2CCN(Cc3ccc4c(c3)OCCO4)CC2)c1 | 45% | 62% | 40% | – | – | – | –
Fc1ccc(N2CCN(Cc3ccc4c(c3)OCCO4)CC2)cc1 | 62% | 82% | 57% | 19.9 s | 21.5 s | 20.7 s | –
Clc1cccc(N2CCN(Cc3ccc4c(c3)OCCO4)CC2)c1Cl | 18% | 28% | 13% | – | – | – | –
c1ccc(C(c2ccccc2)N2CCN(Cc3ccc4c(c3)OCCO4)CC2)cc1 | 15% | 27% | 19% | – | – | – | –
